High-throughput results (PubChem BioAssay)
Mcl1-Bid inh – disrupts binding of human Mcl-1 to Bid peptide; 220,000 compounds, 0.97% hits; Q07820; TR-FRET Mcl-1/Bid-Dy647 peptide binding, 1536-well; AID 1021; inhibition, % at 21.7 µM;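 active = compounds that cut the binding signal by more than half at the single screening dose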;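 note: His-tagged Mcl-1 with europium anti-His antibody binding Bid BH3 peptide; 0% = Mcl-1 plus peptide wells and 100% = peptide-only wells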
14-3-3 Bad inh – disrupts binding of bovine 14-3-3 zeta to phospho-Bad peptide; P63103; TR-FRET 14-3-3zeta/Dy647-pBad peptide displacement, 1 h; inhibition, % at 21.7 µM; 220,000 compounds, 0.71% hits; AID 781;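 active = inhibition above about 70%, limit read from the data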;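 note: 0% = full 14-3-3 plus peptide FRET controls and 100% = background without 14-3-3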
Hck Nef HTS – inhibitors of human Hck kinase activated by Nef; P08631; Recombinant Hck-YEEI plus Nef, Z-Lyte FRET kinase assay; inhibition, % at 20 µM; 220,000 compounds, 0.68% hits; AID 463187;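 active = Hck-Nef kinase inhibition above about 50%, limit read from the data; inactive = inhibition below that limit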;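 note: 0% = DMSO with Hck plus Nef and 100% = Hck alone without Nef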
Target sequence (P08631 whole entry, looked up): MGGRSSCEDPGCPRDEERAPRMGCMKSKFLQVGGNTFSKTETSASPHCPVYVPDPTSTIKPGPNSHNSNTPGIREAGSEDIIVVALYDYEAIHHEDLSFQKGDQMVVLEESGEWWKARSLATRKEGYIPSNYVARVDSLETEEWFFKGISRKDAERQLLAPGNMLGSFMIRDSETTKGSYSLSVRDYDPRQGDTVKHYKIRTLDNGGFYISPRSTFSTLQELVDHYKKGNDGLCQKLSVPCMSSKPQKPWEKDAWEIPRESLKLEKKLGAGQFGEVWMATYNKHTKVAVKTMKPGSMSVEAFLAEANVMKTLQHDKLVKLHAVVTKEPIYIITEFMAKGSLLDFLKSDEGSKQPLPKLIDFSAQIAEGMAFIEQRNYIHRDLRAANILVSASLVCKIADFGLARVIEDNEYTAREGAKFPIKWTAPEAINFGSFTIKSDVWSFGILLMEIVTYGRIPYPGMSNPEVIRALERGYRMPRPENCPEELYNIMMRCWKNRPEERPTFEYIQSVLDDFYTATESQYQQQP
Mcl1-Noxa inh – disrupts binding of human Mcl-1 to Noxa peptide. AID 1022. TR-FRET Mcl-1/Noxa peptide binding, 2 h. inhibition, % at 21.7 µM. Q07820. 220,000 compounds, 1.5% hits;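 active = compounds that cut the protein-peptide binding signal by more than 50% relative to plate controls in a single-dose test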;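 note: His-tagged Mcl-1 with rhodamine Noxa BH3 peptide and terbium anti-His antibody; 0% = Mcl-1 plus Noxa peptide wells and 100% = peptide-only wells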
Mcl-1 Bim block – human Bim-Mcl-1 interaction inhibition | Q07820 | Bead-based flow cytometry, Bim peptide-Mcl-1 binding | inhibition, % at 10 µM | 190,000 compounds, 0.1% hits; in the data active = inhibition above about 40%;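 note: 0% = no compound tracer wells and 100% = peptide blocker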
Biofilm kill mix – mixtures killing C. albicans biofilm; C. albicans biofilm persisters + clotrimazole, fluorescence viability; primary screen in compound mixtures of four per well; inhibition, % at 7.6 µM; 120,000 compounds, 0.02% hits; AID 1242;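 active = inhibition above 30.3% in the primary screen of four-compound pools, then above 30% when the compound was retested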;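 note: compounds exposed to preformed 24 h biofilms for 48 h; 0% = untreated biofilm control and 100% = clotrimazole plus chlorhexidine kill blank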
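Test system: C. albicans CAF4-2 wild-type biofilms; buffer or medium: RPMI/MOPS medium, pH 7.0; schedule: 24 h biofilm formation, then 48 h compound exposure, 37 °C; detection: Alamar Blue fluorescence; measure: percent inhibition of biofilm viability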
Hck-Nef confirm – Hck-Nef kinase inhibition, confirmation | shares compounds with Hck Nef HTS | calls only at 10 µM | 1,300 compounds, 28% hits | Recombinant Hck-YEEI:Nef, Z-Lyte FRET kinase assay;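 active = average inhibition of at least 50%, with Z-scores no higher than 3 in both the phospho-tyrosine peptide and fluorescence counterscreens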
* marks the source's active call; other numbers are inactive results; i = inactive; / = no result shown; + = active, no number; [ ] = another dose, or the depositor's remark. Hits are enriched below; roughly 3.2% of the tested compounds scored in any of these assays.

SMILES | Mcl1-Bid inh | 14-3-3 Bad inh | Hck Nef HTS | Mcl1-Noxa inh | Mcl-1 Bim block | Biofilm kill mix | Hck-Nef confirm
O=C(CSc1nc2ccccc2[nH]1)N=Nc1c(O)[nH]c2ccccc12 | -32.9 | 4.5 | 0.0 | 21.9 | 12.0 | 6.7 | /
CCc1ccccc1NC(=O)CC(c1ccc(OC)cc1)n1cccc1 (stereo not drawn) | -13.9 | -10.3 | 1.4 | 1.5 | 0.0 | 2.9 | /
C(=N\NCc1ccccc1)/c1ccc2nccnc2c1 | -60.7 | -9.2 | 68.4* | -14.3 | / | 19.3 | +
Cn1c(=O)c(C(=O)COC(=O)c2cc(-c3ccco3)nc3ccccc23)c(N)n(Cc2ccccc2)c1=O | -8.8 | -13.2 | 61.3* | 96.2* | 2.0 | 15.3 | /
CC(=O)N=c1c(C#N)cc2c(=O)n3cccc(C)c3nc2n1Cc1ccco1 | -15.8 | -1.7 | 165.4* | 15.5 | / | 11.5 | i
CC(=O)Nc1ncnc2c1c(-c1ccc(Cl)cc1)nn2C(C)(C)C | -4.0 | 7.9 | + | 20.0 | 1.0 | 0.3 | +
COc1ccc(Cn2c(C3CCCCC3)nc3c(c(=O)c4ccccc4n3C)c2=O)cc1 | 21.3 | 69.3 | 71.1* | -99.9 | / | 14.3 | i
O=c1oc2c(CN3CCCCC3)c(O)ccc2c2c1CCCC2 | 10.6 | -1.6 | 37.2 | 4.8 | -3.0 | / | /
COc1ccc(C(=O)N/C(=C\c2ccccc2)C(=O)NC(CC(C)C)C(=O)O)cc1 (stereo not drawn) | -2.9 | -10.2 | 59.7* | -0.7 | -4.0 | 7.4 | i
Cc1cc(NC(=O)CCN2C(=O)/C(=C/c3ccccc3F)SC2=S)no1 | -6.1 | 5.7 | 9.0 | 41.9 | 4.0 | 4.6 | /
COCCNC(=O)/C(C#N)=C1\N=C(N)c2ccccc21 | -4.4 | 4.3 | 53.4* | 8.6 | 0.0 | 14.5 | i
Oc1ccc(Nc2ccnc3cc(Cl)ccc23)cc1 | -9.6 | -10.4 | 64.5* | 19.9 | / | 21.7 | +
CC(C(=O)Nc1cccnc1)n1cc([N+](=O)[O-])cn1 (stereo not drawn) | -12.3 | -3.0 | 4.1 | 6.3 | 15.0 | 20.7 | /
CSc1nc(N(C)CCO)c2sc3nc(-c4ccco4)c4c(c3c2n1)CCC4 | 92.9* | 9.1 | 88.8* | 103.1* | 8.0 | / | i
COc1ccccc1C(=O)Nc1ccc(-c2nnn(CC(=O)NCc3ccco3)n2)cc1 | -43.1 | 48.0 | 50.9* | -104.4 | / | 16.5 | i
CC(C)(C)c1nnc(NC(=O)Cc2ccc(Br)cc2)s1 | -3.4 | -20.2 | 2.0 | 16.2 | -5.0 | 14.3 | /
CCCCOc1ccc(C(=O)N/C(=C\c2cccc([N+](=O)[O-])c2)C(=O)OCCC)cc1 | -26.7 | -1.1 | 0.9 | 1.8 | 0.0 | / | /
COc1ccc(CNC[C@@H](CCCCN(C)Cc2ccc(OC)cc2)N2C[C@H](c3ccccc3)N(CCc3ccc(Cl)c(Cl)c3)C(=O)C2=O)cc1 | 6.3 | -2.3 | -24.7 | 21.1 | -4.0 | 17.4 | /
CNC(=O)CSc1cnc2ccccc2n1 | -9.1 | 1.7 | 28.7 | 2.8 | 0.0 | 14.7 | /
CC(=O)OCC1=C(C(=O)O)N2C(=O)C(NC(=O)C(C)Cn3nc(C)c(Cl)c3C)C2SC1 (stereo not drawn) | -40.6 | 35.7 | 69.7* | 33.8 | -3.0 | 5.3 | i
COc1cc(NC(=O)CSc2cc(C)c3cc(C)cc(C)c3n2)c(C(=O)O)cc1OC | -8.4 | 1.3 | 27.0 | 14.0 | / | 10.8 | /
CCOC(=O)c1c(C)oc2c1c(C(c1ccncc1)N1CCOCC1)c(O)c1ccccc12 (stereo not drawn) | 82.2* | 44.1 | 116.9* | 98.1* | -1.0 | / | +
CC(C)NS(=O)(=O)c1ccc(CCC(=O)N2CCCCC2)cc1 | -13.0 | -1.8 | 19.1 | -0.8 | -1.0 | 18.1 | /
COc1ccc(CN(C(=O)CSc2nnc(-c3ccc(F)cc3)o2)c2ccc(F)cc2)cc1 | 5.1 | 2.8 | 76.8* | -15.4 | -5.0 | / | i
CCOC(=O)c1cc(-c2ccc(/C=C3/C(=O)NC(=O)C(C#N)=C3C)o2)ccc1Cl | 93.0* | 77.2*[fluorescence artefact?] | 80.9* | 102.3* | 2.0 | / | +
CC1=C(C(=O)OCC2CCCO2)C(c2ccc(C)cc2)C2=C(CCCC2=O)N1 (stereo not drawn) | -13.1 | -3.4 | 63.2* | 4.2 | -4.0 | 8.6 | i
O=C(NCC1CCCO1)c1cc(-c2ccco2)nc2ccccc12 (stereo not drawn) | -53.0 | -1.5 | 0.3 | 41.7 | 2.0 | / | /
COC(=O)[C@H](CC(C)C)NC(=O)N1CCC(C)CC1 | -6.8 | -1.5 | 8.8 | -2.7 | / | 14.3 | /
